SENP8 block-1: inhibitors of human SENP8 protease | Q96LD8 | AID 2540 | 330,000 compounds, 1.2% hits | purified SENP8, Z-RLRGG-aminoluciferin cleavage, luminescence | inhibition, % at 10 µM; in the data active means inhibition above about 50%
Target sequence (Q96LD8 whole entry, looked up): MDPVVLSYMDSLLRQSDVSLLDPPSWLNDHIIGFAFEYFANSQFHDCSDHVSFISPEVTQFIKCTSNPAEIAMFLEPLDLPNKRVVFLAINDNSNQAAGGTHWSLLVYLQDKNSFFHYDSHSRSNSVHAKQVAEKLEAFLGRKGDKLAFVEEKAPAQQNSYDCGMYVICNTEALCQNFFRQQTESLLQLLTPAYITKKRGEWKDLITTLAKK
SENP1 inh: SENP1 (human) catalytic domain inhibition | inhibition, % at 10 µM | recombinant SENP1 catalytic domain, CyPet-SUMO1-YPet FRET cleavage | 360,000 compounds, 0.21% hits | Q9P0U3 | AID 624204;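 active means inhibition at least 30% at 10 µM, raw YFP signal under a set limit, fluorescence ratio 0.5 to 1.5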;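 further: 0% = enzyme with DMSO and 100% = no enzyme wells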
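Material: hSENP1 catalytic domain, recombinant; medium: Tris pH 8 with BME, BSA, NP40 and catalase; compound: single concentration of 10 µM compound, 0.5% DMSO final; technique: FRET read of cyan and yellow fluorescence; timing: 50 min enzyme reaction, room temperature, light-protected; reagent: SFCypet-SUMO1-SFYpet substrate at 25 nM; control set: no-enzyme low, enzyme-DMSO high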
SENP7 block: blocks the human protease SENP7. AID 434973. recombinant SENP7, Z-RLRGG-aminoluciferin luminescence, 40 min. Q9BQF6. inhibition, % at 5 µM. 330,000 compounds, 1.5% hits;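 active means inhibition above about 50% at the single test dose, limit read from the data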;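 further: plate controls were DMSO with enzyme for no effect and no enzyme buffer wells for full effect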
Target sequence (Q9BQF6 706-1050 limits assumed): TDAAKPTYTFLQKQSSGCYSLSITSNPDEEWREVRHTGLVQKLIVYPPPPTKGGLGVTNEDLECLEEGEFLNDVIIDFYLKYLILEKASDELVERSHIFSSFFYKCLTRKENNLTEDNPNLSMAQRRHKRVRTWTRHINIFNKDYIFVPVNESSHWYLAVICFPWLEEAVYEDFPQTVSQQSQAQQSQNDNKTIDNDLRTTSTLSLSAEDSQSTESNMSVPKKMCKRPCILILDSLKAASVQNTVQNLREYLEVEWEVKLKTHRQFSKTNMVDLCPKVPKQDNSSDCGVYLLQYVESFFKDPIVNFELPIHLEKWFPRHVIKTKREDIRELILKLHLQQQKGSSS
SENP6 inh: inhibitors of human SENP6 protease. 330,000 compounds, 1.8% hits. inhibition, % at 10 µM. Recombinant SENP6 catalytic domain, aminoluciferin luminescence. Q9GZR1. AID 2599;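 active means inhibition above about 50% at the single tested dose, limit read from the data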;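 further: plate controls were DMSO wells with enzyme for no effect and DMSO wells lacking enzyme for full effect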
SENP8 block-2: SENP8 (human) protease inhibition; Q96LD8; 360,000 compounds, 0.64% hits; inhibition, % at 20 µM; recombinant SENP8, Nedd8 substrate fluorescence; in the data active means inhibition mostly above about 40%, no sharp cut-off; inactive means mostly below about 27%
SENP8 confirm: confirmation of human SENP8 protease inhibitors; shares compounds with SENP7 block; Recombinant SENP8, Z-RLRGG-aminoluciferin luminescence, 60 min; inhibition, % at 12.5 µM; 6,200 compounds, 40% hits;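 active means mean inhibition across replicates above about 50%, limit read from the data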
SENP6 confirm: human SENP6 inhibition, confirmed. shares compounds with SENP7 block. recombinant SENP6, Z-RLRGG-aminoluciferin luminescence. 6,200 compounds, 58% hits. AID 488915. inhibition, % at 12.5 µM
SENP7 confirm: confirmation of human SENP7 protease inhibitors; shares compounds with SENP7 block; recombinant SENP7, Z-RLRGG-aminoluciferin luminescence, 40 min; inhibition, % at 12.5 µM; 6,200 compounds, 69% hits; AID 488917
Casp3 select: selectivity test for SENP inhibitors: human caspase-3 inhibition | shares compounds with SENP7 block | purified caspase-3, Z-DEVD-aminoluciferin luminescence, 60 min | inhibition, % at 12.5 µM | 6,200 compounds, 60% hits;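 active means mean inhibition above about 50%, limit read from the data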;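 further: plate controls were enzyme with DMSO for no effect and wells without caspase-3 for full effect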
Target sequence (P42574 28-227 limits assumed): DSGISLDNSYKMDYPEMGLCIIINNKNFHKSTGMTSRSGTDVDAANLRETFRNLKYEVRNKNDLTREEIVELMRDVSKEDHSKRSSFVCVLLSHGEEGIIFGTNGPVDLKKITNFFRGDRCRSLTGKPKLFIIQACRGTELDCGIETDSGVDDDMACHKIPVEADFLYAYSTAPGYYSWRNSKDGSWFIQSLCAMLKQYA
SENP luc ctr: interferes with luciferase luminescence in SENP counter-screen. inhibition, % at 12.5 µM. Pre-incubated SENP8/Z-RLRGG-aminoluciferin, luciferase luminescence interference. 6,200 compounds, 39% hits. shares compounds with SENP7 block. AID 488919;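 active means mean inhibition above about 50% when retested at one dose, limit read from the data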;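 further: plate controls were DMSO wells with completed reaction for no effect and substrate without enzyme for full effect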
Starred values were filed as active, the others as inactive; . = not tested or not shown. A selection: hits, their analogues and other compounds. The true share with any hit is near 2.5%.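 How the source made its calls, unless noted: active means mean inhibition above about 50% in the one-dose retest (limit read from the data); inactive means the rest.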

SMILES | SENP8 block-1 | SENP1 inh | SENP7 block | SENP6 inh | SENP8 block-2 | SENP8 confirm | SENP6 confirm | SENP7 confirm | Casp3 select | SENP luc ctr
CC(OC(=O)c1ccc(Cl)nc1)C(=O)Nc1ccc2c(c1)OCO2 (centres undefined) | -8.9 | -3.7 | 2.9 | 0.2 | 2.3 | . | . | . | . | .
Cc1ccc(-c2cc(C(=O)N3CCCCCC3)no2)cc1 | 49.4 | 0.3 | 47.3 | 60.8* | 6.7 | 17.6 | 35.5 | 23.8 | 18.3 | -2.4
COC(=O)c1cccc(CC2(C)C(=O)Nc3cc(-c4ccccc4Cl)ccc32)c1 (centres undefined) | . | -1.7 | . | . | 15.3 | . | . | . | . | .
COC(=O)c1ccc(CC(=O)c2nc3ccccc3s2)cc1 | 78.6* | 1.3 | 4.1 | 91.5* | 29.9 | 6.3 | 17.3 | 15.7 | 3.8 | 1.2
COc1cccc(NC(=O)c2ccc3c(c2)OCO3)c1 | 88.1* | 0.2 | 96.1* | 92.8* | 28.9 | -0.7 | 90.3* | 99.5* | 95.1* | 89.8*
Clc1ccccc1N=C1NN=C(c2cccs2)CS1 | 76.6* | 2.1 | 74.1* | 68.3* | -5.9 | 85.4* | 85.8* | 96.6* | 68.6* | 77.4*
O/N=C(/CCc1ccccc1)c1ccc2c(c1)OCCO2 | 46.7 | 2.1 | 52.3* | 13.2 | 5.3 | 69.6* | 68.8* | 87.6* | 43.6 | 72.2*
CCOc1cc2c(C#N)c(N3CCCCC3)nc(N)c2c(N)n1 | 65.5* | -48.6 | 29.3 | 69.2* | -327.0 | 13.7 | 41.5 | 25.7 | 0.9 | 2.5
Cc1nnc(NC(=O)Nc2cccc(Cl)c2)s1 | 25.9 | -0.2 | 47.0 | 56.5* | 9.1 | 31.0 | 51.7* | 62.5* | 56.4* | 15.2
CCCCN1C(=O)Cc2c1nc(N)c1c(N)nc(N(CCC)CCC)c(C#N)c21 | . | -51.6 | . | . | -327.3 | . | . | . | . | .
O=C(COC(=O)c1cccnc1Cl)c1ccc(OC(F)F)cc1 | 71.5* | 0.2 | 85.6* | 24.1 | 7.7 | -1.5 | 77.4* | 97.2* | 89.2* | 78.2*
COc1ccc(C(CC(=O)c2ccc(O)cc2)S(=O)(=O)c2ccc(C)cc2)cc1 (centres undefined) | 27.6 | -1.5 | 55.2* | 49.7 | 4.8 | 52.0* | 22.3 | 69.3* | 18.3 | 58.3*
CC(=O)Nc1ccc(-c2csc(-c3cccnc3)n2)cc1 | 26.8 | -1.0 | 51.4* | 40.8 | -264.2 | 24.2 | 48.3 | 83.9* | 62.0* | 11.9
Cc1ccnc(NC(=O)COc2ccc3c(c2)CCC3)c1 | 94.3* | 0.6 | 94.4* | 81.8* | 6.9 | 86.9* | 86.1* | 97.9* | 90.9* | 83.8*
O=C(Nc1ncc(Cc2ccccc2)s1)c1cccs1 | 40.3 | -2.4 | 58.3* | 53.0* | -48.7 | 56.6* | 56.9* | 83.3* | 37.3 | 52.9*
CC(O)(c1cccnc1)c1nc(-c2ccc(F)c(Cl)c2)cs1 (centres undefined) | . | 1.4 | . | . | 23.0 | . | . | . | . | .
Cc1cccc(S(=O)(=O)NC(=O)C2(C)CCN2C(=O)Cc2ccc(Cl)cc2Cl)c1 (centres undefined) | . | -0.3 | . | . | 11.2 | . | . | . | . | .
CCN1CCN(C(=O)CCc2nnc(CCCCc3ccccc3)o2)[C@@H](C)C1=O | 4.5 | -0.3 | 1.9 | -8.8 | 7.1 | . | . | . | . | .
O=C1CC(Sc2ncccc2C(=O)O)C(=O)N1 (centres undefined) | 7.5 | 0.7 | -2.3 | 14.8 | 10.4 | . | . | . | . | .
COC(=O)c1ccc(OC(=O)/C=C/c2ccco2)cc1 | 78.2* | 3.1 | 76.5* | 83.0* | 14.6 | 83.8* | 86.0* | 73.2* | 74.0* | 44.9
Cc1ccc(CCC(=O)Nc2nccs2)o1 | 3.2 | 1.1 | 92.3* | 3.8 | 13.0 | -0.4 | -1.8 | -7.7 | -0.9 | -1.8
COC(=O)c1c[nH]n2c(=O)cc(C)nc12 | -4.3 | 1.3 | 7.3 | -3.4 | 2.3 | . | . | . | . | .
CC(=O)Nc1ccc(C(=O)Nc2ccc3c(c2)OCO3)cc1 | -6.4 | 1.7 | 7.5 | -6.7 | 1.1 | . | . | . | . | .
Oc1cc2ccccc2cc1-c1n[nH]c(=S)o1 | 94.4* | 2.9 | 75.0* | 91.3* | -274.6 | 97.8* | 98.5* | 101.2* | 96.3* | 96.4*
CC(C(=O)c1ccc(Br)cc1)[n+]1cccc(NC(=O)c2ccccc2)c1 (centres undefined) | -12.1 | 1.3 | -2.5 | -4.9 | 30.8 | . | . | . | . | .
SMILES | SENP8 block-1 | SENP1 inh | SENP7 block | SENP6 inh | SENP8 block-2 | SENP8 confirm | SENP6 confirm | SENP7 confirm | Casp3 select | SENP luc ctr
Cc1ccc(C=Nc2ccccc2C#N)s1 | 67.4* | 0.7 | 21.8 | 83.5* | -42.6 | 48.5 | 66.6* | 86.7* | 71.8* | 62.1*
O=C(Nc1ccc2c(c1)CCC2)c1cc2ccccc2o1 | 45.5 | 3.2 | 67.5* | 76.8* | 6.8 | 61.1* | 64.8* | 87.0* | 47.5 | 58.5*
c1coc(-c2nc(-c3ccncc3)no2)c1 | 32.5 | 0.4 | 62.2* | 71.7* | -0.8 | 16.7 | 53.0* | 84.6* | 81.8* | 20.6
O=C(NCc1ccccc1)C(=O)c1cn(CC(=O)N2CCOCC2)c2ccccc12 | -12.9 | 0.5 | 54.8* | -8.5 | -44.7 | -6.2 | -1.7 | 3.5 | 5.1 | -3.9
CCN(C(=O)COC(=O)C(C)(C)Oc1ccc(Cl)cc1)c1c(N)n(Cc2ccccc2)c(=O)[nH]c1=O | . | 0.6 | . | . | 11.7 | . | . | . | . | .
CCc1noc(C)c1C(=O)Nc1nc2c(C)cccc2s1 | 2.5 | -1.0 | 6.0 | 29.8 | -70.1 | . | . | . | . | .
Cc1ccc(NCc2ccccc2O)cc1C | 42.4 | 2.0 | 34.5 | 52.5* | 8.3 | 39.5 | 40.3 | 74.3* | 41.0 | 57.4*
COc1ccc([C@H]2C[C@H](n3cc(-c4ccc(F)cc4)nn3)[C@@H](O)CN2C(=O)C2CCCCC2)cc1 | . | 1.1 | . | . | 22.8 | . | . | . | . | .
CCN(C(=O)COC(=O)c1ccc(C=O)cc1)c1c(N)n(Cc2ccccc2)c(=O)[nH]c1=O | -9.8 | -4.3 | -6.5 | -22.9 | -88.4 | . | . | . | . | .
CN(C)CCN1CCN(C2CN(Cc3ccc(F)cc3)S(=O)(=O)C2)CC1 (centres undefined) | . | 4.2 | . | . | 10.0 | . | . | . | . | .
CCc1ccc([C@@H]2C[C@H]3[C@@H](CN2S(=O)(=O)c2ccc(C)cc2)C(=O)C[C@@H](c2cccc(Cl)c2)N3S(=O)(=O)c2ccc(C)cc2)cc1 | . | -2.5 | . | . | 19.3 | . | . | . | . | .
O=C(NC(=S)Nc1nc2ccc(F)cc2s1)c1ccco1 | 11.8 | -2.3 | 61.9* | 68.8* | 12.0 | 12.9 | 12.6 | 10.3 | 4.4 | 2.1
CC(C)c1ccc(/C=N/NC(=O)c2ccccn2)cc1 | 79.3* | 1.4 | 80.3* | 86.0* | 14.5 | 71.0* | 84.2* | 97.9* | 89.0* | 38.1

Screening results: PubChem BioAssay, Sanford-Burnham Center for Chemical Genomics
